Xi reactivation = X-chromosome reactivation activator; hit rate 0.055% among 360,000; XiGFP mouse fibroblasts, % GFP-positive cells imaging, 3 d; cells co-treated with 5-aza-dC sensitizer; scaled so ellipticine positive control = 100%; AID 743238; activation, % at 7.58 µM;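 active means mean normalized replicate activation at least 10% and every replicate at or above 10%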;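 further: 0% = median of on-plate neutral control wells and 100% = ellipticine 6 µM median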
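material = 68-5-11 XiGFP fibroblast line | medium = DMEM plus 5-aza-dC sensitizer | schedule = 3 days compound exposure | benchmarks = positive control ellipticine, 6 µM final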
HNF4A DNA FP = change in binding of human HNF4 alpha to DNA | HNF4a-FITC DNA binding, fluorescence polarization, 1 h | activity change, % at 10 µM | hit rate 0.3% among 360,000 | AID 1224865; in the data active means activity change above about 30%, passing the limit was not always enough
TPT1 inhibitor = inhibitors of Candida albicans tRNA 2'-phosphotransferase TPT1 | inhibition, % at 5 µM | hit rate 0.81% among 300,000 | AID 1962 | recombinant caTPT1, FP RNA substrate dephosphorylation;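 active means inhibition above the mean of all tested compounds plus 3 SD, set per screening campaign, cut at about 24% in these data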;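 further: plate controls were DMSO alone for no effect and ferristatin control at 100 nM for full effect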
CSN inh = blocks human CSN-mediated cullin deneddylation. hit rate 0.38% among 360,000. Purified CSN, SCF-Nedd8-OG deneddylation, fluorescence polarization. inhibition, % at 12.5 µM. Q92905;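 active means pattern-corrected inhibition above about 35%, with an unprinted fluorescence ratio check between 0.5 and 1.5, limit read from the data, passing the limit was not always enough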;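 further: 0% = enzyme with substrate and 100% = substrate without enzyme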
Target sequence (Q92905 whole entry, looked up, one chain of several): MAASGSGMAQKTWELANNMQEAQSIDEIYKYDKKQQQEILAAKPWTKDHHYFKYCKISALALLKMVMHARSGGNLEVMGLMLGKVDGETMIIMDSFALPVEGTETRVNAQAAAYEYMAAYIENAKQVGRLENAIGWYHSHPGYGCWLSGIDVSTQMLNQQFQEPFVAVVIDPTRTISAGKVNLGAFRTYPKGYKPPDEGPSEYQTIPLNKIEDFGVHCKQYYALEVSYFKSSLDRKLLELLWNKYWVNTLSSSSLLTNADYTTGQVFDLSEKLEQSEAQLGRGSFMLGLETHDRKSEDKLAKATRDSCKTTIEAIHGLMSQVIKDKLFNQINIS
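Detection – fluorescence polarization · System – HEK293T-derived human Csn5 enzyme · Controls – substrate-only high control, full reaction low control · Timing – 90 min, room temperature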
aDG glyco up = alpha-DG glycosylation activation | Pro5-aDG cells, alpha-DG glycosylation AlphaScreen (IIH6); 0% Pro5, 100% B10-LARGE cell signal | activation, % at 10 µM | hit rate 0.22% among 360,000;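 active means activation of at least 8% versus controls, or a plate z-score of at least 8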;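 further: Pro5 are CHO cells carrying HIG-tagged alpha-DG that lacks glycosylation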
Rpn11 inh = Rpn11 (human) deubiquitinase inhibition; human 26S proteasome, Ub4-pepOG fluorescence polarization; 20S core pre-blocked with epoxomicin; inhibition, % at 20 µM; hit rate 0.59% among 360,000; AID 588493;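 active means inhibition at 20 µM, scaled to each plate's controls, above about 33%, limit read from the data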
Target sequence (O00487 whole entry, looked up): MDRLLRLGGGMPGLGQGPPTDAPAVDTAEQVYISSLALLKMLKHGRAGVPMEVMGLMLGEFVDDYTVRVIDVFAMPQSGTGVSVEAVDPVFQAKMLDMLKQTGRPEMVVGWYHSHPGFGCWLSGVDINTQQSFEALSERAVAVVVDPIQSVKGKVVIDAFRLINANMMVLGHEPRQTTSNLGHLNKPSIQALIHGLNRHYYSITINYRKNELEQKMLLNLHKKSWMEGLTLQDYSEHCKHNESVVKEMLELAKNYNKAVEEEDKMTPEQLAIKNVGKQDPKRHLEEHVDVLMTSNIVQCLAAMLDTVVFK
caTPT1 confirm = TPT1 (C. albicans) inhibition, confirmation; shares compounds with TPT1 inhibitor; recombinant caTPT1, fluorescence polarization, RNase T1 coupled; inhibition, % at 5 µM; hit rate 74% among 2,400; AID 2149;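 active means inhibition above the primary screen limit, the mean inhibition of all tested compounds plus 3 SD, cut at about 25% in these data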
RNase T1 counter = counter-screen for TPT1 inhibitors: inhibitors of Aspergillus oryzae RNase T1. hit rate 83% among 2,400. RNase T1 cleavage, fluorescence polarization, 1536-well. AID 2153. shares compounds with TPT1 inhibitor. inhibition, % at 5 µM;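 active means inhibition above the solvent-only control well mean plus 3 SD, limit set per screening run, cut at about 23% in these data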;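 further: plate controls were DMSO wells with enzyme for no effect and wells without RNase T1 for full effect; inhibitors block cleavage so intact labeled substrate keeps polarization high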
Active calls of the source: *; nt = no result given. Only some compounds are listed: those with a hit (about 1.3% of all), similar ones and a draw of the others.

SMILES	Xi reactivation	HNF4A DNA FP	TPT1 inhibitor	CSN inh	aDG glyco up	Rpn11 inh	caTPT1 confirm	RNase T1 counter
O=C(NCc1ccccc1)c1cc(S(=O)(=O)N2CCOCC2)ccc1F	nt	17	48*	9	0	28	40*	52*
C[C@@H]1CN([C@H](C)CO)S(=O)(=O)c2ccc(C3=CCCCC3)cc2O[C@H]1CN(C)Cc1ccccn1	0	nt	nt	nt	nt	nt	nt	nt
CCOc1ccc(N2C(=O)S/C(=C\c3ccc(O)c(OC)c3)C2=O)cc1	1	11	66*	5	0	16	48*	58*
O=c1c[n+]([O-])c2ccccc2n1OCc1ccccn1	nt	-6	26*	7	0	5	9	13
Nc1nc(SCC(=O)Nc2ccc3c(c2)OCO3)n[nH]1	0	-1	41*	1	0	1	2	3
Cc1ccc(/C=C2\CCC3=C2OC(N)=C(C#N)C3c2ccc(C)cc2)cc1 (stereo unspecified)	nt	60	122*	65	0	nt	121*	112*
CC(=O)Oc1cccc(/C=C2\C=C(c3ccc(C)cc3)OC2=O)c1	0	5	-3	-5	0	11	nt	nt
CC(=O)NC(Cc1cccc(F)c1)C(=O)NC1CCN(C(=O)Nc2ccc(C)cc2)CC1 (stereo unspecified)	0	2	24*	2	0	-3	8	12
CCCCNc1c(-c2ccc(-c3ccc(C(C)=O)cc3)c(OC)c2)nc2cnccn12	nt	12	26*	1	2	7	52*	63*
O=C(C1CC1)N1CC2(C1)[C@H](c1ccccc1)[C@H](CO)N2C(=O)CC1CC1	0	nt	nt	nt	nt	nt	nt	nt
COc1ccc2c3c(n(C)c2c1)[C@@H](CO)N(C(=O)Nc1ccc(F)cc1)CC31CCN(C)CC1	0	nt	nt	nt	nt	nt	nt	nt
COc1ccc(CNC(=O)N(C)C[C@H]2OCc3ccccc3-c3ccccc3C(=O)N([C@@H](C)CO)C[C@H]2C)cc1	0	nt	nt	nt	nt	nt	nt	nt
COc1cc(/C=C/c2sc3ccccc3[n+]2CCCS(=O)(=O)[O-])ccc1O	0	87*	86*	127	0	nt	97*	101*
CC(=Nc1ccccc1O)c1sc2ccccc2c1O	0	38*	104*	8	0	nt	125*	126*
O=C1c2ccccc2C(=O)c2c1cccc2N(CCO)CCO	0	-21	-15	-8	0	-52	nt	nt
Cn1c(/C(C#N)=C/c2ccc(-c3ccc(S(N)(=O)=O)cc3)o2)nc2ccccc21	3	-2	118*	-71	0	-72	120*	121*
CC(C)NC(=O)/C(C#N)=C/c1ccc(N(C)C)o1	3	170	158*	128	0	nt	177*	167*
Cc1ccc(-n2nnnc2SCC(=O)N2CC(=O)Nc3ccccc32)cc1	nt	9	28*	-1	0	6	36*	46*
C#CCOCCOCCOCCNc1nc(N2CCN(C(=O)[C@H](CCCCN)n3cc([C@@H](N)C(C)CC)nn3)CC2)nc(N2CCN(C(=O)[C@H](CCCCN)n3cc([C@@H](N)CO)nn3)CC2)n1 (stereo partly specified)	nt	nt	0	nt	nt	nt	nt	nt
CCCC(=O)Nc1ccc2c(c1)C(=O)N(C)[C@H]1CC[C@H](CC(=O)NCC(F)(F)F)O[C@@H]1CO2	0	nt	nt	nt	nt	nt	nt	nt
COc1cc(OC)cc(C(=O)c2c(C)c(C#N)c3ccccn23)c1	0	-3	nt	3	0	-6	nt	nt
O=c1cc(C(F)(F)F)nc(-n2[nH]c3c(c2=O)CCCC3)[nH]1	nt	4	33*	3	0	1	16	28*
Cc1cccc(CN2C(=O)N/C(=C/c3ccc(C)s3)C2=O)c1	nt	35*	98*	17	1	nt	87*	95*
COc1ccc(C2=C/C(=C/c3cccnc3)C(=O)O2)cc1OC	0	9	80*	19	0	nt	80*	85*
Cc1ccc(-c2cnc3c(c2)C(=O)N([C@H](C)CO)C[C@H](C)[C@H](CN(C)C(=O)c2ccc(F)cc2)O3)cc1	-1	nt	nt	nt	nt	nt	nt	nt
SMILES	Xi reactivation	HNF4A DNA FP	TPT1 inhibitor	CSN inh	aDG glyco up	Rpn11 inh	caTPT1 confirm	RNase T1 counter
COc1ccc(Cn2nnnc2C(c2ccccc2Cl)N2CCC(C(N)=O)CC2)cc1 (stereo unspecified)	nt	4	0	0	0	2	nt	nt
Cc1cc(=O)oc2c3c4c(cc12)OCCN4CCC3	nt	6	30*	-3	0	-10	13	22*
CN1CCc2c(sc3nc(SCC(N)=O)n(-c4ccccc4)c(=O)c23)C1	nt	20	45*	1	0	33	104*	109*
Cc1ccc([N+](=O)[O-])cc1N/C=C/C(=O)c1ccco1	nt	-3	1	5	0	-1	nt	nt
COc1ccc2c3c(n(C)c2c1)[C@H](CO)N(C(=O)Nc1ccc(F)cc1)CC31CN(C(=O)Nc2c(C)noc2C)C1	0	nt	nt	nt	nt	nt	nt	nt
CCC(=O)N1[C@@H]2c3cccc(=O)n3C[C@H]1[C@H](CO)[C@H]2C(=O)NC1CCCCC1	0	nt	nt	nt	nt	nt	nt	nt
COc1cc(N2CCCC2)c(OC)cc1/C=C(/C#N)c1ccc(F)cc1	nt	82	143*	23	-1	nt	132*	134*
Cc1noc(C)c1S(=O)(=O)N(C)C[C@H]1OCCCC[C@H](C)Oc2ccc(NC(=O)NC3CCCCC3)cc2C(=O)N([C@H](C)CO)C[C@@H]1C	0	nt	nt	nt	nt	nt	nt	nt
Cc1cnc(Sc2ncccc2[N+](=O)[O-])nc1	nt	-1	-4	3	0	6	nt	nt
COc1ccc2ccccc2c1/C=N/N1C(=O)CSC1=S	0	-119	27*	3	0	39	9	12
CO[C@@H]1CN(C)C(=O)c2ccc(NS(=O)(=O)c3ccc(Cl)cc3)cc2OC[C@@H](C)NC[C@@H]1C	0	nt	nt	nt	nt	nt	nt	nt
O=S(=O)(NCC1CCCO1)c1ccc(-c2ccc(S(=O)(=O)NCC3CCCO3)cc2)cc1 (stereo unspecified)	0	0	0	9	7.4*	4	nt	nt
Cc1ccc(-c2nnc(Nc3ccc4c(c3)OCO4)c3ccccc23)cc1S(=O)(=O)NC(C)C	0	2	52*	6	0	15	7	12
CNC[C@@H]1Oc2cc(C#CC3CCCCC3)ccc2S(=O)(=O)N([C@H](C)CO)C[C@H]1C	-1	nt	nt	nt	nt	nt	nt	nt
COc1ccc(C2=NN(C(=O)c3cccc([N+](=O)[O-])c3)C(c3cccc([N+](=O)[O-])c3)C2)cc1 (stereo unspecified)	nt	1	1	2	0	-4	nt	nt
CC(=Nc1cccc(C)c1)c1sc2ccccc2c1O	nt	16	42*	9	0	29	68*	80*
